Results: ChEMBL document CHEMBL4422635, “Structure-Based Discovery of a Subtype-Selective Inhibitor Targeting a Transient Receptor Potential Vanilloid Channel” (J Med Chem, 2019)
Positions count from the first letter of the chain named. Calls of active or inactive are those of the source. The calls are words filed in the database; no cut-off is given here.

Assays:
[1] = tested on: Transient receptor potential cation channel subfamily V member 1 (Mus musculus), Q704Y3 [S513F]; experiment: Antagonist activity at mouse TRPV1 S513F mutant expressed in HEK293T cells assessed as inhibition of 2-APB evoked currents at 0.3 to 10 uM at -60 mV holding potential by whole-cell patch clamp assay; format: cell-based
Transient receptor potential cation channel subfamily V member 1 (Mus musculus), Q704Y3 [S513F], sequence (Q704Y3 whole entry S513F): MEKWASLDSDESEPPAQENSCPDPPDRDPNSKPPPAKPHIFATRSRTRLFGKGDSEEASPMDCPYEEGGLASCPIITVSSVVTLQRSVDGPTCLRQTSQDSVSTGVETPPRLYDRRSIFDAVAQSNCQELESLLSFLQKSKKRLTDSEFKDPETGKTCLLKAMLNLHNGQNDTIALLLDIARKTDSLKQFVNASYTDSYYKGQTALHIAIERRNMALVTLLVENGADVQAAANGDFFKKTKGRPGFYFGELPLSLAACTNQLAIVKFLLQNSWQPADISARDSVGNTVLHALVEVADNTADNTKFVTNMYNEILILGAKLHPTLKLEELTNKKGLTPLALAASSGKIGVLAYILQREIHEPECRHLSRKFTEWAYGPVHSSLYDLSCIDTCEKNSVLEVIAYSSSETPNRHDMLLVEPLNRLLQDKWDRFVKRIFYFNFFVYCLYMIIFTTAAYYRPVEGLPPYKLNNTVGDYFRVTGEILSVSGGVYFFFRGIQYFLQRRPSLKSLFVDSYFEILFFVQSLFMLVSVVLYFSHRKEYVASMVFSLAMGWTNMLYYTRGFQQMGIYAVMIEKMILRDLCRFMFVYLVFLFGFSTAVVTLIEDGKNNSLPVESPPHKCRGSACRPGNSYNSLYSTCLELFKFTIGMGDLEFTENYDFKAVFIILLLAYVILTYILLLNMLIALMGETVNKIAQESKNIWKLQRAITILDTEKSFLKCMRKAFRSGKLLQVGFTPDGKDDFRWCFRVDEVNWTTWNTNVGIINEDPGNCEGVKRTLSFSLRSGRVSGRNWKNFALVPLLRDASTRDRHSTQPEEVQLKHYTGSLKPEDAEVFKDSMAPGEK
Outline: (§1)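 Whole-cell voltage clamp of transiently transfected HEK293T cells co-expressing GFP, recorded 36-96 h post-transfection. Hold -60 mV; pipettes 3-7 MΩ. Bath 165 mM NaCl, 10 mM HEPES pH 7.3; pipette 140 mM KCl, 10 mM HEPES pH 7.3. Room temperature (~25 °C). IC50 from Hill fits of I/I0, the current ratio after vs before inhibitor; mean ± SEM.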

Homo sapiens = species on record: Homo sapiens; experiment: Inhibition of LPA-induced TRPV2/LPAR1 mediated cell migration in human PC3M cells at 20 uM after 24 hrs by transwell migration assay; format: cell-based
[2] = tested on: T1, Transient receptor potential cation channel subfamily V member 2 (Mus musculus), Q9WTR1 [Q525E]; experiment: Antagonist activity at mouse TRPV2 Q525E mutant expressed in HEK293T cells assessed as inhibition of 2-APB evoked currents at -60 mV holding potential by whole-cell patch clamp assay; format: cell-based; outline: as §1
T1 sequence (whole entry): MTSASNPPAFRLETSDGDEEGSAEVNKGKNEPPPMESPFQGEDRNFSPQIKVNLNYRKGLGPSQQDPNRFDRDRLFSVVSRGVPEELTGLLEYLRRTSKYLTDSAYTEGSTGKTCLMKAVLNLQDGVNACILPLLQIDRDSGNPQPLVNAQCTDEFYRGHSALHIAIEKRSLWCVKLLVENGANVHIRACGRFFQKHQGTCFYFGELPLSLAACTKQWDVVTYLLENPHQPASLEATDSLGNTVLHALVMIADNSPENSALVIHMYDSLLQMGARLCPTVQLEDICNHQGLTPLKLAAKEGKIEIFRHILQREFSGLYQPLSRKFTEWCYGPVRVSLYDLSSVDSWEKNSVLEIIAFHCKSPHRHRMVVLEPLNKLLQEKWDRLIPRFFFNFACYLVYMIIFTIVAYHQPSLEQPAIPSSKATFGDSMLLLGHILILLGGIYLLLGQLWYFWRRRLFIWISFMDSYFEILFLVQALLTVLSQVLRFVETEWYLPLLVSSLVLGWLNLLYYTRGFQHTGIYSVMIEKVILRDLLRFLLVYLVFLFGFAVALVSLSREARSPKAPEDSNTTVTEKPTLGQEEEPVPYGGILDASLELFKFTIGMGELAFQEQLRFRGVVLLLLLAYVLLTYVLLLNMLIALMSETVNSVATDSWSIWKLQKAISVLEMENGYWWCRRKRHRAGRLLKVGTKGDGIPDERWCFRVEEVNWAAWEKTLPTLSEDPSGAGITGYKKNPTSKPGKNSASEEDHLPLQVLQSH

Mus musculus = experiment: Antagonist activity at mouse TRPV2/LPAR1 expressed in LPA-stimulated HEK293T cells assessed as inhibition of 2-APB evoked currents at 10 uM dosed 3 mins after LPA stimulation by whole-cell patch clamp assay; outline: as §1
[3] = target: Transient receptor potential cation channel subfamily V member 4 (Mus musculus) (UniProt Q9EPK8); experiment: Antagonist activity at mouse TRPV4 expressed in HEK293T cells assessed as inhibition of GSK-1016790A evoked currents at 3 to 10 uM -60 mV holding potential by whole-cell patch clamp assay; format: cell-based; outline: as §1
Transient receptor potential cation channel subfamily V member 4 (Mus musculus), sequence (Q9EPK8 whole entry): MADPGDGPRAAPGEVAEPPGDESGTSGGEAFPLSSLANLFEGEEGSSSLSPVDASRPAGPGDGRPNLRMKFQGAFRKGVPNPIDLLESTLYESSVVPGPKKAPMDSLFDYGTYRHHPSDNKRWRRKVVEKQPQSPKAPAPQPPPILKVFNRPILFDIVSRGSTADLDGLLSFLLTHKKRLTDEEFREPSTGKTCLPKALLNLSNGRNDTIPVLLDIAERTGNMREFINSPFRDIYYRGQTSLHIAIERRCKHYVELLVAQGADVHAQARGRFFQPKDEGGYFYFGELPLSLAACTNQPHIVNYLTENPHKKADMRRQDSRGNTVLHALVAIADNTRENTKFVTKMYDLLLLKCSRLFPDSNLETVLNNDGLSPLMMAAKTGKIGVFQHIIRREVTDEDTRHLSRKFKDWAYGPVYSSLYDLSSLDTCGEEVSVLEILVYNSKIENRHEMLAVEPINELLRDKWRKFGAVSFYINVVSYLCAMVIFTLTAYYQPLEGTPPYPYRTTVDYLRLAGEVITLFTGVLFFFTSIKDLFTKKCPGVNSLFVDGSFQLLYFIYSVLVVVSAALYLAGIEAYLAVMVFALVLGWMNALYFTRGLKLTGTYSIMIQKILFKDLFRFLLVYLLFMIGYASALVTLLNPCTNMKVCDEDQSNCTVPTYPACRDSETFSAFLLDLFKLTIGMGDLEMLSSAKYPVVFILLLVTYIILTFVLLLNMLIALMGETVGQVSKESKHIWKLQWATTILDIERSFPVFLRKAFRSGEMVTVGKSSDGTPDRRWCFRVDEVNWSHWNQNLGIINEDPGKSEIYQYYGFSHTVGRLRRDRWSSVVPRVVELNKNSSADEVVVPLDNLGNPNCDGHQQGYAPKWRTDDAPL

[4] = target: T2, Transient receptor potential cation channel subfamily V member 2 (Mus musculus) (UniProt Q9WTR1); experiment: Antagonist activity at mouse TRPV2 expressed in HEK293T cells assessed as inhibition of 2-APB evoked currents at -60 mV holding potential by whole-cell patch clamp assay; format: cell-based; outline: as §1
T2 sequence (whole entry): T1 sequence (whole entry) with E525Q

[5] = tested on: Transient receptor potential cation channel subfamily V member 1 (Mus musculus), Q704Y3 [S513F,T551L]; experiment: Antagonist activity at mouse TRPV1 S513F/T551L double mutant expressed in HEK293T cells assessed as inhibition of 2-APB evoked currents at 0.3 to 10 uM at -60 mV holding potential by whole-cell patch clamp assay; format: cell-based; outline: as §1
Transient receptor potential cation channel subfamily V member 1 (Mus musculus), Q704Y3 [S513F,T551L], sequence (Q704Y3 whole entry S513F/T551L): as the sequence (Q704Y3 whole entry S513F) above, with T551L counted along it

[6] = target: Transient receptor potential cation channel subfamily V member 1 (Mus musculus) (UniProt Q704Y3); experiment: Antagonist activity at mouse TRPV1 expressed in HEK293T cells assessed as inhibition of 2-APB evoked currents at 3 to 10 uM -60 mV holding potential by whole-cell patch clamp assay; format: cell-based; outline: as §1
Transient receptor potential cation channel subfamily V member 1 (Mus musculus), sequence (Q704Y3 whole entry): as the sequence (Q704Y3 whole entry S513F) above, with F513S counted along it

- inhibition [1]: inactive
- inhibition [2]: inactive
- inhibition [3]: inactive
- inhibition [4]: Dose-dependent effect
- inhibition [5]: Active
- inhibition [6]: inactive
Structure (SMILES): CCCN(C)c1cc(C(F)(F)F)nc(SCCC(=O)NCc2ccco2)n1
- inhibition (Homo sapiens): Active
- inhibition (Mus musculus): Active
